High-throughput results (PubChem)
Shown are actives, neighbours in structure and some others; about 0.63% of the full set was active somewhere.
TRPN1 ag: agonists of zebrafish TRPN1 channel. activation, % at 3 µM. AID 1424. HEK293 zebrafish TRPN1-YFP, Fluo-8 calcium fluorescence; 100% = response to 87 µM carbachol. 0.18% of 220,000 active;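 active = activation above its plate's cutoff, the mean activation of test wells on that plate plus 3 SD, cut at about 19% in these data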;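 also: 0% = DMSO alone and 100% = 87 µM carbachol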
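Material: zebrafish TRPN1-YFP in HEK293 cells. Doses: one dose of 3 µM, 0.3% DMSO. Incubation: dye 1 h 37 °C plus 30 min RT. Measured by: intracellular calcium fluorescence with Fluo-8.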
TRPML3 agonist: activates the human TRPML3 channel. HEK293 TRPML3-YFP, Fluo-8 calcium fluorescence; 100% = the carbachol control signal. activation, % at 3 µM. 0.29% of 220,000 active;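 active = activation above its plate's cutoff, the mean activation of the plate's test wells plus 3 SD, cut at about 12% in these data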;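 also: 0% = DMSO only wells and 100% = carbachol wells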
Target sequence (Q8TDD5 whole entry, looked up): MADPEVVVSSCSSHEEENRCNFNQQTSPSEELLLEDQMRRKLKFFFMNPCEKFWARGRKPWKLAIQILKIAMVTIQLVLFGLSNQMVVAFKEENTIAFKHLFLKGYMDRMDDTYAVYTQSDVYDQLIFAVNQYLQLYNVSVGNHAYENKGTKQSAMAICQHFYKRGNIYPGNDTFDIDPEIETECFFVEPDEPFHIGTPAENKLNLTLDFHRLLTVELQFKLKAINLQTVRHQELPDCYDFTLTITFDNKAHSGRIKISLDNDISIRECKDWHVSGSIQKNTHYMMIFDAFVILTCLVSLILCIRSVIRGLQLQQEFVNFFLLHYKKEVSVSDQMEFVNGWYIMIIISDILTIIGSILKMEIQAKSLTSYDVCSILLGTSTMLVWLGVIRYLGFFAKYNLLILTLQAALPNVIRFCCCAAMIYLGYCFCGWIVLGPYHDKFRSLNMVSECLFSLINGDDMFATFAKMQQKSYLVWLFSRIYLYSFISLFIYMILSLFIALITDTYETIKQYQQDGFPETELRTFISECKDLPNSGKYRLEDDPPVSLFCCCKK
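Material: HEK293 cells stably carrying human TRPML3-YFP; compound dosing: single dose, 3 µM final nominal compound, 0.3% DMSO final; incubation: 1-h 37 °C dye load, 5-s basal, 120-s post-compound reads; technique: Fluo-8 intracellular calcium fluorescence, excitation 470-495 nm, emission 515-575 nm; read-out basis: percent activation from peak-to-basal fluorescence ratio, scaled between DMSO and carbachol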
IDE inh: inhibits human insulin-degrading enzyme in HEK cells; inhibition, % at 5.59 µM; FAbetaB cleavage, fluorescence polarization; P14735; AID 434962; 0.41% of 320,000 active;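 active = percent inhibition above the average of all tested compounds plus 3 SD, set per screening campaign, cut at about 16% in these data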;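 also: IDE supplied by intact live HEK cells; FP after avidin binding of uncleaved biotin substrate so inhibition keeps polarization high; 0% = DMSO wells and 100% = 60 µM reference IDE inhibitor Ii1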
IDE cell activ: activators of human insulin-degrading enzyme in cells | HEK cells, FAbeta-B cleavage, fluorescence polarization; 0% vehicle, 100% cell-free pure enzyme wells | activation, % at 5.96 µM | 0.073% of 340,000 active | AID 493087;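 active = activation above the mean of all tested compounds plus 3 SD, set per screening campaign, cut at about 17% in these data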
IDE cell inh cf: cellular human IDE inhibition, confirmation; shares compounds with IDE inh; HEK cells, FAbetaB cleavage, fluorescence polarization; inhibition, % at 5.59 µM; 51% of 1,200 active; AID 435028;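 active = mean inhibition across triplicate wells above the cutoff set by the earlier primary insulin-degrading enzyme screen, cut at about 16% in these data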;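 also: 0% = DMSO wells and 100% = 60 µM reference IDE inhibitor Ii1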
HEK293 tox: HEK cell cytotoxicity, counter-screen for IDE inhibitors | AID 449730 | HEK293 cytotoxicity, ATP luminescence | 28% of 1,200 active | shares compounds with IDE inh | inhibition, % at 5.59 µM; in the data active = inhibition above about 22%;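 also: 0% = vehicle wells and 100% = reference cytotoxic drug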
* = called active by the depositor.

Results for CCOC(=O)N1CCN(c2ncnc3c2[nH]c2ccc(OC)cc23)CC1 ?
TRPN1 ag: 0.6; TRPML3 agonist: -0.7; IDE inh: 41.1*; IDE cell activ: -11.5; IDE cell inh cf: 26.2*; HEK293 tox: 10.8

How did O=C(O)c1ccccc1N/N=C/c1c(Sc2nnnn2-c2ccccc2)nc2ccccn2c1=O do in these assays?
TRPN1 ag: 3.9; TRPML3 agonist: 1.6; IDE inh: 69.3*; IDE cell activ: -136.9; IDE cell inh cf: 43.4*; HEK293 tox: 7.1

What do the screens show for `O=C(O)C1CC=CCC1C(=O)NCc1ccc(Cl)c(Cl)c1` (configuration not stated)?
IDE inh: 0.7; IDE cell activ: 2.5

Results for NC(=O)Nc1ccc(C(=O)OCC(=O)NC2CCCCC2)cc1 ?
TRPN1 ag: 1.4; TRPML3 agonist: 1.0; IDE inh: -0.2; IDE cell activ: 5.4

Results for O=C(O)c1ccc(Nc2ncnc3c2cnn3Cc2ccccc2)cc1 ?
TRPN1 ag: 0.9; TRPML3 agonist: 0.6; IDE inh: 17.0*; IDE cell activ: -18.4; IDE cell inh cf: 8.6; HEK293 tox: 3.7

What do the screens show for `O=c1[nH]c2ccccc2nc1/C=C(\O)c1cccs1`?
TRPN1 ag: 11.3; TRPML3 agonist: 5.4; IDE inh: 47.4*; IDE cell activ: -44.7; IDE cell inh cf: 74.5*; HEK293 tox: 14.1

What do the screens show for `CCSc1nnc(NC(=O)Cc2ccc(OC)c(S(=O)(=O)N3CCOCC3)c2)s1`?
TRPN1 ag: -0.8; TRPML3 agonist: 0.2; IDE inh: -3.6; IDE cell activ: 2.0

How did Cc1cc(C)c(S(=O)(=O)N2CCCOC2CNC(=O)C(=O)NCCc2c[nH]c3ccccc23)c(C)c1 (configuration not stated) do in these assays?
TRPN1 ag: 1.8; TRPML3 agonist: 1.5; IDE inh: 0.0; IDE cell activ: 3.7

How did O=C(COC(=O)c1ccco1)Nc1ccc(N2CCOCC2)cc1 do in these assays?
IDE cell activ: 2.1

Results for Cc1cccc(N2C(=O)c3cccc4c(N)ccc(c34)C2=O)c1 ?
IDE inh: 72.6*; IDE cell activ: -42.5; IDE cell inh cf: 96.2*; HEK293 tox: 3.6

Results for Nc1ccc2nc3c(=O)n(C4CCCCC4)c(=O)[nH]c3nc2c1 ?
TRPN1 ag: 79.5*; TRPML3 agonist: 43.1*; IDE inh: 57.2*; IDE cell activ: -50.2; IDE cell inh cf: 88.2*; HEK293 tox: 13.4

What do the screens show for `COc1ccc(N2CCN(c3ncnc4c3[nH]c3ccccc34)CC2)cc1`?
TRPN1 ag: 9.3; TRPML3 agonist: 2.2; IDE inh: 34.9*; IDE cell activ: -10.2; IDE cell inh cf: 41.6*; HEK293 tox: 63.9*

How did Cc1cc(O)c(C(C)C)cc1NC(=S)Nc1cc(C(C)C)c(O)cc1C do in these assays?
IDE cell activ: -3.8

Results for CCSC1=N/C(=C\c2ccc3c(c2)OCO3)C(=O)S1 ?
TRPN1 ag: -0.2; TRPML3 agonist: 1.3; IDE inh: 5.2; IDE cell activ: 7.8

What do the screens show for `CC(C)CNc1ncnc2c1cnn2Cc1ccccc1Cl`?
IDE inh: 17.1*; IDE cell activ: -10.6; IDE cell inh cf: 9.4; HEK293 tox: 12.4

What do the screens show for `O=C(COC(=O)c1ccc(S(=O)(=O)N2CCCCC2)cc1)NCc1ccccc1`?
IDE inh: -4.0; IDE cell activ: 8.7

How did NS(=O)(=O)c1cccc(NC(=O)COC(=O)c2ccccc2SCC(=O)N2CCCC2)c1 do in these assays?
IDE inh: -1.8; IDE cell activ: 0.9

What do the screens show for `Nc1c(C(=O)O)ccc2c1C(=O)c1ccccc1C2=O`?
TRPN1 ag: 1.1; TRPML3 agonist: 0.9; IDE inh: -1.9; IDE cell activ: -0.6

What do the screens show for `CN1CCN(NC(=O)CSc2ccc(Cl)cc2Cl)CC1`?
TRPN1 ag: -0.8; TRPML3 agonist: 0.6; IDE inh: 2.5; IDE cell activ: 2.1

How did CCOc1ccc(CN(C)C(=O)CNC(=O)c2ccc3ccccc3c2)cc1OC do in these assays?
IDE inh: 16.8*; IDE cell activ: -6.2; IDE cell inh cf: 8.9; HEK293 tox: 15.0

How did O=C(Nc1ccc(C(F)(F)F)cc1Cl)c1ccc(Cn2cc(Br)cn2)o1 do in these assays?
TRPN1 ag: -1.2; TRPML3 agonist: -0.9; IDE inh: 16.7*; IDE cell activ: -12.3; IDE cell inh cf: 11.1; HEK293 tox: 11.5

Results for CN1CCN(CCNC(=O)c2cn(Cc3ccccc3F)nn2)CC1 ?
TRPN1 ag: 0.0; TRPML3 agonist: 0.7; IDE inh: -2.8; IDE cell activ: 6.0

Results for CCN(C1CCCCC1)S(=O)(=O)c1ccc(-n2cnnn2)c(C)c1 ?
IDE inh: 8.5; IDE cell activ: 0.2

Results for COc1ccc2[nH]c3c(N4CCc5ccccc5C4)ncnc3c2c1 ?
TRPN1 ag: 6.9; TRPML3 agonist: 2.2; IDE inh: 20.4*; IDE cell activ: -26.9; IDE cell inh cf: 13.0; HEK293 tox: 72.7*

Results for Cc1nn(C)cc1S(=O)(=O)NCc1ccc2c(c1)OCO2 ?
IDE inh: 3.8; IDE cell activ: 4.3

How did Cc1ccccc1N(CC(=O)Nc1ccccc1C(=O)O)S(C)(=O)=O do in these assays?
TRPN1 ag: 0.7; TRPML3 agonist: 0.7; IDE inh: 23.2*; IDE cell activ: -34.4; IDE cell inh cf: 14.1; HEK293 tox: 5.7

What do the screens show for `CC(=O)c1cccc(NC(=O)CCn2c(=S)oc3ccccc32)c1`?
IDE inh: -0.9; IDE cell activ: 4.8

How did CN1CCN(C(=O)CCN2C(=O)/C(=C/c3cccc(Br)c3)SC2=S)CC1 do in these assays?
IDE inh: 19.1*; IDE cell activ: -0.1; IDE cell inh cf: 1.6; HEK293 tox: 56.0*

How did CCCCn1c(Nc2ccccc2)nc2ccccc21 do in these assays?
TRPN1 ag: 0.3; TRPML3 agonist: -0.4; IDE inh: -8.1; IDE cell activ: 4.1

Results for NC1=NC[C@@H](Cc2ccc(O)cc2)N1CCc1cc(C(F)(F)F)cc(C(F)(F)F)c1 ?
IDE inh: 0.1; IDE cell activ: 5.5

How did Cc1c(NC(=O)c2cc3c(s2)-c2ccccc2OC3)cccc1[N+](=O)[O-] do in these assays?
TRPN1 ag: -0.3; TRPML3 agonist: 0.8; IDE inh: 26.7*; IDE cell activ: -9.1; IDE cell inh cf: 2.4; HEK293 tox: 39.2*

Results for COc1cc(/C=C2\SC(=Nc3ccc(O)cc3)NC2=O)cc(OC)c1O ?
TRPN1 ag: 8.8; TRPML3 agonist: 4.3; IDE inh: 128.2*; IDE cell activ: -65.4; IDE cell inh cf: 152.2*; HEK293 tox: 19.2
